Assay results published in ChEMBL document CHEMBL1770084, “An inhibitor-like binding mode of a carbonic anhydrase activator within the active site of isoform II” (Bioorg Med Chem Lett, 2011).

Columns and labels:
[1] = target: Carbonic anhydrase 7 (Homo sapiens) (UniProt P43166); assay: Activation of human cytosolic carbonic anhydrase 7 preincubated for 15 mins by CO2 hydration stopped-flow assay
[2] = target: Carbonic anhydrase 2 (Homo sapiens) (UniProt P00918); assay: Activation of human carbonic anhydrase 2 activity at 20 uM after 15 mins by CO2 hydration stopped-flow assay relative to control
In short: (§1)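 hCA II (10 nM) held with test compound at 20 µM (stated as 20 lM in the footnote) for 15 min to 144 h before assay. Activity then read by stopped-flow CO2 hydrase assay. Values are % of initial enzyme activity with no test compound, which is set to 100%.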

[3] = target: Carbonic anhydrase 2 (Homo sapiens) (UniProt P00918); assay: Activation of human carbonic anhydrase 2 activity at 20 uM after 1 hr by CO2 hydration stopped-flow assay relative to control; in short: as §1
[4] = target: Carbonic anhydrase 12 (Homo sapiens) (UniProt O43570); assay: Activation of human transmembrane carbonic anhydrase 12 preincubated for 15 mins by CO2 hydration stopped-flow assay
[5] = target: Carbonic anhydrase 2 (Homo sapiens) (UniProt P00918); assay: Activation of human carbonic anhydrase 2 activity at 20 uM after 36 hrs by CO2 hydration stopped-flow assay relative to control; in short: as §1
[6] = target: Carbonic anhydrase 1 (Homo sapiens) (UniProt P00915); assay: Binding affinity to human cytosolic carbonic anhydrase 1
[7] = target: Carbonic anhydrase 9 (Homo sapiens) (UniProt Q16790); assay: Activation of human transmembrane carbonic anhydrase 9 preincubated for 15 mins by CO2 hydration stopped-flow assay
[8] = target: Carbonic anhydrase 7 (Homo sapiens) (UniProt P43166); assay: Binding affinity to human cytosolic carbonic anhydrase 7
[9] = target: Carbonic anhydrase 2 (Homo sapiens) (UniProt P00918); assay: Activation of human carbonic anhydrase 2 activity at 20 uM after 12 hrs by CO2 hydration stopped-flow assay relative to control; in short: as §1
[10] = target: Carbonic anhydrase 2 (Homo sapiens) (UniProt P00918); assay: Inhibition of human carbonic anhydrase 2 activity at 20 uM after 72 hrs by CO2 hydration stopped-flow assay relative to control; in short: as §1
[11] = target: Carbonic anhydrase 9 (Homo sapiens) (UniProt Q16790); assay: Binding affinity to human transmembrane carbonic anhydrase 9
[12] = target: Carbonic anhydrase 2 (Homo sapiens) (UniProt P00918); assay: Inhibition of human carbonic anhydrase 2 activity at 20 uM after 48 hrs by CO2 hydration stopped-flow assay relative to control; in short: as §1
[13] = target: Carbonic anhydrase 12 (Homo sapiens) (UniProt O43570); assay: Binding affinity to human transmembrane carbonic anhydrase 12
[14] = target: Carbonic anhydrase 2 (Homo sapiens) (UniProt P00918); assay: Activation of human cytosolic carbonic anhydrase 2 preincubated for 15 mins by CO2 hydration stopped-flow assay
[15] = target: Carbonic anhydrase 2 (Homo sapiens) (UniProt P00918); assay: Activation of human carbonic anhydrase 2 activity at 20 uM after 24 hrs by CO2 hydration stopped-flow assay relative to control; in short: as §1
[16] = target: Carbonic anhydrase 2 (Homo sapiens) (UniProt P00918); assay: Inhibition of human carbonic anhydrase 2 activity at 20 uM after 144 hrs by CO2 hydration stopped-flow assay relative to control; in short: as §1
[17] = target: Carbonic anhydrase 2 (Homo sapiens) (UniProt P00918); assay: Binding affinity to human cytosolic carbonic anhydrase 2
[18] = target: Carbonic anhydrase 14 (Homo sapiens) (UniProt Q9ULX7); assay: Binding affinity to human transmembrane carbonic anhydrase 14
[19] = target: Carbonic anhydrase 2 (Homo sapiens) (UniProt P00918); assay: Inhibition of human carbonic anhydrase 2 activity at 20 uM after 96 hrs by CO2 hydration stopped-flow assay relative to control; in short: as §1
[20] = target: Carbonic anhydrase 14 (Homo sapiens) (UniProt Q9ULX7); assay: Activation of human transmembrane carbonic anhydrase 14 preincubated for 15 mins by CO2 hydration stopped-flow assay
[21] = target: Carbonic anhydrase 1 (Homo sapiens) (UniProt P00915); assay: Activation of human cytosolic carbonic anhydrase 1 preincubated for 15 mins by CO2 hydration stopped-flow assay

Carbonic anhydrase 1 (Homo sapiens), sequence (P00915 2-261 limits assumed): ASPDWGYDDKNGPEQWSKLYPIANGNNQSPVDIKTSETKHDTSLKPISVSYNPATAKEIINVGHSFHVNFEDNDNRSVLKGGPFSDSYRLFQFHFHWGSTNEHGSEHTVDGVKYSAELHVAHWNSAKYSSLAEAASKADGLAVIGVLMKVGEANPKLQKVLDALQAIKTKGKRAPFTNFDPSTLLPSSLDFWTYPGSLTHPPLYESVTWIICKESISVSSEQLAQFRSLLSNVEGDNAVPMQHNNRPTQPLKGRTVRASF
Carbonic anhydrase 14 (Homo sapiens), sequence (Q9ULX7 whole entry): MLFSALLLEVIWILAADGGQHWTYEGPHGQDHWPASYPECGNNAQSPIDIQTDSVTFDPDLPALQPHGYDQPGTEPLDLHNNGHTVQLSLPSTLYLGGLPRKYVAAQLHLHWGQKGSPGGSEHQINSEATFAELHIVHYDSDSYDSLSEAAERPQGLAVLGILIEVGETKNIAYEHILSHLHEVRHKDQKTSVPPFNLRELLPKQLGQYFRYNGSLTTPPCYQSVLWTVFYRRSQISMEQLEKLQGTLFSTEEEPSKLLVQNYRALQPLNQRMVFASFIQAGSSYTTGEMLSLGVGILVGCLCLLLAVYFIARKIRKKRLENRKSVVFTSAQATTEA
Carbonic anhydrase 12 (Homo sapiens), sequence (O43570 whole entry): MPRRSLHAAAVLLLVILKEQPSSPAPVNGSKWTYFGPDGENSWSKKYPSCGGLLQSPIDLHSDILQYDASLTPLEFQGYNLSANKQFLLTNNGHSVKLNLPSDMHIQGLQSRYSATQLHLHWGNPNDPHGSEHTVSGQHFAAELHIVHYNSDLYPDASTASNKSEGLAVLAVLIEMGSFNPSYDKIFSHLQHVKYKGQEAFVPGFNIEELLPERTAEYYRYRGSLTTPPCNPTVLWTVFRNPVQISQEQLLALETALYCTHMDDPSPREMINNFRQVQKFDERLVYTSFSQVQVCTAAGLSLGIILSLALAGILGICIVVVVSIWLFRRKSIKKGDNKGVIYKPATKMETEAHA
Carbonic anhydrase 7 (Homo sapiens), sequence (P43166 whole entry): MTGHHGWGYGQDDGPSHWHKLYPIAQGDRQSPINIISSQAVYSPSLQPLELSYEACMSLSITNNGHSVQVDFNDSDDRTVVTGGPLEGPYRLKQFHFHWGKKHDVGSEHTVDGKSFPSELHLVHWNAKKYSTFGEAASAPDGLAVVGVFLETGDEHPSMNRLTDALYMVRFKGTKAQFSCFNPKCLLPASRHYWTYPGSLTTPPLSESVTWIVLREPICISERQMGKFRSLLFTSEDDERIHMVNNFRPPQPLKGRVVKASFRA

With `Cc1cc(C)[n+](CCc2c[nH]cn2)c(C)c1` the Ka [1] was 7.71 µM, the Activity [2] was 156% and the Activity [3] was 153%. For the same compound, the Ka [4] was 0.96 µM, the Activity [5] was 147% and the Activity [6] was 3.15 µM. It also gave a Ka [7] of 0.76 µM, an Activity [8] of 3.15 µM and an Activity [9] of 154%. For the same compound, the inhibition [10] was 14%, the Activity [11] was 0.08 µM and the inhibition [12] was 65%. The Activity [13] was 0.08 µM, the Ka [14] was 18 µM and the Activity [15] was 149%. It also gave an inhibition [16] of 3%, an Activity [17] of 3.15 µM and an Activity [18] of 0.08 µM. It also gave an inhibition [19] of 5%, a Ka [20] of 0.08 µM and a Ka [21] of 3.15 µM.
